Compound activity from PubChem.
Rows were chosen to be rich in hits. Some 1.9% of all compounds tested hit in one or more screens of this group.
LEDGF integ inh: blocks HIV-1 LEDGF/p75-dependent DNA integration | TR-FRET IN-LEDGF/p75 DNA integration, Eu/Cy5 | inhibition, % at 3.7 µM | 370,000 tested, 0.64% active | AID 743269;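 active means inhibition above the screen-wide mean plus 3 SD, cut at about 13% in these data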;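 further: signal is the Cy5 over europium emission ratio at 671 and 618 nm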
TDP2 inh: blocks human TDP2 phosphodiesterase activity; inhibition, % at 12.8 µM; 370,000 tested, 0.34% active; recombinant TDP2, T5PNP hydrolysis, p-nitrophenol absorbance 415 nm;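 active means inhibition above the mean of all tested compounds plus 3 SD, set per campaign, cut at about 25% in these data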
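Assay system: Recombinant human TDP2 | Quantity: 120 nM TDP2 per well | Incubation: 2 h at 37 °C | Signal: Epi absorbance | Evaluation: Percent inhibition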
UHRF1 binding: human UHRF1 methylated DNA binding inhibitors; UHRF1 binding to methylated oligo, TR-FRET; Q96T88; AID 687016; 370,000 tested, 0.75% active; inhibition, % at 4.4 µM; in the data active means inhibition above about 21%;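 further: UHRF1 SRA domain binding a hemimethylated CpG hairpin DNA probe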
MBD2 DNA inh: MBD2-methylated oligo binding inhibition | Q9UBB5 | TR-FRET, MBD2 binding to methylated oligonucleotide | AID 686964 | 370,000 tested, 0.31% active | inhibition, % at 4.4 µM; in the data active means inhibition above about 13%
Target sequence (Q9UBB5 whole entry, looked up): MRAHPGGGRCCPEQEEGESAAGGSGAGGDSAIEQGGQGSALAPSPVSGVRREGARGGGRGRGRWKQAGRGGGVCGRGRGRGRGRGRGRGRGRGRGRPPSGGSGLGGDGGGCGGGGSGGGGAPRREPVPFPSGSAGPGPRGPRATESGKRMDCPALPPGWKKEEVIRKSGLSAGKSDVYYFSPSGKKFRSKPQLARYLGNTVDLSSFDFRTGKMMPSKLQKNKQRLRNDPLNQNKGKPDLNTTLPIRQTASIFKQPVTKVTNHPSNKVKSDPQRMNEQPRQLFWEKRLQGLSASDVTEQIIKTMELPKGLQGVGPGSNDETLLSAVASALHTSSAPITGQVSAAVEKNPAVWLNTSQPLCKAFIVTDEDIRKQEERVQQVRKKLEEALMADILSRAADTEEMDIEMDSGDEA
Rin1 Abl inh: human Rin1-Abl interaction inhibition; TR-FRET Rin1/Abl binding, biochemical; inhibition, % at 7.35 µM; 360,000 tested, 0.4% active; in the data active means inhibition above about 5%, passing the limit was not always enough
Each line names hits and unclear results; the compound was inactive in the other large screens.

CCC(C)N(C(=O)COC(=O)CNC(=O)c1sc2ccccc2c1Cl)C1CCS(=O)(=O)C1 (configuration not stated)	UHRF1 binding 20.8
Cc1nc(C(F)(F)F)ccc1C(=O)NCC(O)c1ccccc1 (configuration not stated)	UHRF1 binding 46
CCc1ccccc1NS(=O)(=O)c1c(C(=O)N2CCCCCC2)c(C)n(C)c1C	UHRF1 binding 21
COC(=O)c1cccc(N2C(=O)C[C@](Sc3ccc(OC)cc3)(C(=O)N3CCOCC3)[C@H]2c2ccc(OC)cc2)c1	none (no result: Rin1 Abl inh)
Cc1[nH]ccc(=O)c1OCc1ccccc1	none
COc1cccc(C2/C(=C(/O)c3ccc(C)cc3)C(=O)C(=O)N2Cc2ccco2)c1 (configuration not stated)	UHRF1 binding 28.6
CCCN(C)C[C@H]1Oc2cc(C#Cc3ccc(F)cc3)ccc2S(=O)(=O)N([C@H](C)CO)C[C@@H]1C	UHRF1 binding 22.2, MBD2 DNA inh 14.1
O=C(COC(=O)c1cc(=O)[nH]c2ccccc12)NC1CCCC1	UHRF1 binding 30.0
Oc1c(Br)cc(Br)c2cccnc12	none
CCCCCCCCOC(=O)C1=C(C)Nc2nnnn2C1c1cccs1 (configuration not stated)	none
O=C(OCC#CCSc1nnc(-c2cccc3ccccc23)o1)c1cc(F)c(F)c(F)c1	none (no result: Rin1 Abl inh)
C=CCN1C(=O)[C@H](CC(=O)NCCCC)[C@@]2(C(=O)OCC)CCCC=C12	none (no result: Rin1 Abl inh)
Cc1cccc(NCc2cc(Cl)ccc2O)n1	none
Cc1cc(/C=C2\SC(=O)NC2=O)c(C)n1-c1ccc(N2CCOCC2)cc1	none
COc1ccc(-n2c(COc3ccc(Cl)cc3)nnc2SCC(=O)Nc2ccc(Oc3ccccc3)cc2)cc1	none (no result: Rin1 Abl inh)
CC(C)C[C@@H]1COc2cc(F)ccc2S(=O)(=O)N1C	none (no result: Rin1 Abl inh)
Cc1ccc(N2C(=O)CC(Cc3cc(C)cc(C)c3)C2=O)cc1 (configuration not stated)	UHRF1 binding 24
COc1ccc(OC)c(COC(=O)c2cccc(S(=O)(=O)N3CCCCC3)c2)c1	UHRF1 binding 21
O=C(Nc1ccc(F)cc1)OCc1cn(Cc2ccccc2F)nn1	none (no result: Rin1 Abl inh)
Cc1ccc(S(=O)(=O)Cc2ccc(C(=O)O)o2)cc1	UHRF1 binding 22
CN(C)CCNC(=O)c1sc2cccc(F)c2c1Cl	none
C[C@@H]1CN([C@H](C)CO)S(=O)(=O)c2ccc(Br)cc2O[C@@H]1CN(C)Cc1ccc(-c2ccccc2)cc1	UHRF1 binding 21
CC(C)N1CCc2c(sc(NC(=S)NC(=O)c3ccccc3)c2C#N)C1	MBD2 DNA inh 20.8
COC(=O)[C@]12C[C@H](CC(=O)NCc3ccc(OC)c(OC)c3)C(=O)N(CCc3ccc(OC)c(OC)c3)C1=C[C@H](COCc1ccccc1)O[C@@H]2C	none (no result: Rin1 Abl inh)
CCN(CC(=O)Nc1ccc(OC)cc1)C(=O)c1ccc(NS(=O)(=O)c2ccc(C(C)=O)cc2)cc1	UHRF1 binding 23
COc1ccc(C)cc1NC(=O)C(Sc1nnc(Nc2ccccc2F)s1)c1ccccc1 (configuration not stated)	none
O=C(O)c1[nH]c2ccccc2c1C(c1cc(Cl)cc([N+](=O)[O-])c1O)c1c(C(=O)O)[nH]c2ccccc12	LEDGF integ inh 14
CCCC1Nc2ccc(C(=O)O)cc2C2C=CCC12 (configuration not stated)	none (no result: LEDGF integ inh, TDP2 inh, UHRF1 binding, MBD2 DNA inh)
O=C(CCSCc1ccccc1Cl)NC1CCCC1	UHRF1 binding 23.7
O=C(CCCCCN1C(=O)C2C3C=CC(C3)C2C1=O)Nc1cc(F)cc(F)c1 (configuration not stated)	none (no result: Rin1 Abl inh)
COC(=O)c1cc(OC)c(OC)cc1NC(=S)N1CCCC(CO)C1 (configuration not stated)	none
CCc1nnc(N/N=C/c2c(C)[nH]c3ccccc23)n1N	LEDGF integ inh 68.4, TDP2 inh 59.3
COc1ccc(C2c3ccccc3NC3C2C(=O)N(Cc2ccc(OC)cc2OC)[C@H]3Cc2ccccc2)cc1 (some centres not stated)	none (no result: Rin1 Abl inh)
CCCCOCCCNC(=O)C[C@H]1C(=O)N(CCCOC)C2=CCCCC[C@]21C(=O)OC	none (no result: Rin1 Abl inh)
CN1CCN(C2=C(NS(=O)(=O)c3cccs3)C(=O)c3ccccc3C2=O)CC1	none
O=C(COC(=O)c1ccccc1Nc1ccccc1)NCc1ccco1	UHRF1 binding 20.9
Cc1cccc(C(=O)NCC(=O)NC(C)CCc2ccccc2)c1 (configuration not stated)	UHRF1 binding 22
O=C(O)c1cc(O)c2c(c1)[C@@H]([C@H]1c3cc(C(=O)O)cc(O)c3C(=O)c3c(O[C@@H]4O[C@H](CO)[C@@H](O)[C@H](O)[C@H]4O)cccc31)c1cccc(OC3O[C@H](CO)[C@@H](O)[C@H](O)[C@H]3O)c1C2=O (some centres not stated)	LEDGF integ inh 74, UHRF1 binding 80, MBD2 DNA inh 38
CCCC(C)NC(=O)Cc1ccc(S(=O)(=O)N2CCOCC2)s1 (configuration not stated)	none
COc1cc(-c2nnc(SCc3cc(=O)oc4cc(O)c(O)cc34)o2)cc(OC)c1OC	LEDGF integ inh 78.1, UHRF1 binding 51.5, MBD2 DNA inh 28.9
Cc1cc2ccccc2c(=O)[nH]1	none
O=C(NCCSc1c[nH]c2ccccc12)C1CC1	UHRF1 binding 45.3
CC(C)(C)c1ccc(C(=O)Nc2cc(Cl)c(Cl)cc2C(=O)O)cc1	none (no result: Rin1 Abl inh)
COC(=O)[C@H](C(C)C)N(CCCc1cn(Cc2ccc(C)cc2)nn1)S(=O)(=O)c1ccc(F)cc1Br	none (no result: Rin1 Abl inh)
CCOC(=O)CSc1nnc(-c2cc(OC)c(OC)c(OC)c2)o1	none
CCO/C(C)=N/Oc1cccc(N(C)C)c1	UHRF1 binding 28.6
CCCc1cn(-c2ccc3c(c2)[C@@]2(CC(=O)N(C)C2c2ccccc2)C(=O)N3CC(C)C)nn1 (some centres not stated)	none (no result: Rin1 Abl inh)
CCCC#Cc1ccc2c(c1)O[C@H](CN(C)C(=O)CC1CC1)[C@H](C)CN([C@@H](C)CO)S2(=O)=O	UHRF1 binding 24.3
Cc1onc(-c2c(F)cccc2Cl)c1C(=O)c1ccc(F)cc1	UHRF1 binding 72.6
CCOC(=O)[C@]12CCCC=C1N(CCCOC)C(=O)[C@@H]2CC(=O)NCC12CC3CC(CC(C3)C1)C2	none (no result: Rin1 Abl inh)
Cc1ccc(C(=O)NNC(=O)C(C)Sc2nc(N)cc(N)n2)cc1 (configuration not stated)	UHRF1 binding 20.8
Cc1ccc(-c2cc3nc(C)cc(C)n3n2)cc1	none
CCCC[C@H]1C2CC(OC(=O)Nc3ccc(C#N)cc3)C(C2)[C@H]2CCCCN21 (some centres not stated)	none (no result: Rin1 Abl inh)
N#CCc1cccnc1Sc1ccc(Cl)cc1	UHRF1 binding 26.1
